Measurements from ChEMBL document CHEMBL4359813, “Synthesis and antimycobacterial activity of imidazo[1,2-b][1,2,4,5]tetrazines” (2019).
≈ marks a conversion by molar mass, not a printed value. Calls of active or inactive are those of the source. The rule behind the calls is not given here.

What was measured:
[1] = test system: Mycolicibacterium smegmatis; assay: Antimycobacterial activity against Mycobacterium smegmatis atR9 in liquid medium after 48 hrs by two-fold serial dilution method; format: functional; details: atR9, 48 h
Summary of the method: (§1)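 M. smegmatis resistant mutants were isolated on M290 agar containing 3.5-4× MIC of the test compound at 30°C and resistance was reconfirmed. MIC was then run in Lemco-Tw broth (Tween-80 0.05%). An overnight culture was diluted 1:200, and two-fold serial dilutions in DMSO were added. Plates were incubated at 37°C and 250 rpm for 48 h. MIC was read as the lowest concentration with no visible growth.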

[2] = test system: Mycolicibacterium smegmatis; assay: Antimycobacterial activity against Mycobacterium smegmatis MC2 155 in liquid medium after 48 hrs by two-fold serial dilution method; format: functional; details: MC2 155, 48 h
Summary of the method: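 M. smegmatis mc2 155 grown overnight in Lemco-Tw broth, diluted 1:200 in fresh broth. […] Top wells could carry 4% DMSO. Incubated 48 h at 37 °C with shaking at 250 rpm. MIC is the lowest concentration with no visible growth.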

[3] = test system: Mycolicibacterium smegmatis; assay: Antimycobacterial activity against Mycobacterium smegmatis atR1 assessed as decrease in drug resistance development at 100 nmol/disc after 2 to 3 days by paper disc method; format: functional, organism-based
Summary of the method: (§2)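 Mutant M. smegmatis strains were grown in Middlebrook 7H9/OADC/Tween/glycerol to OD600 1.2. Cultures were diluted 1:9:10 (culture:water:M290) and overlaid on M290 agar. Commercial or impregnated paper discs were applied and plates incubated 2–3 days at 37 °C. Inhibition halos were measured to 1 mm, run in triplicate, mean ± SD.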

[4] = test system: Mycolicibacterium smegmatis; assay: Antimycobacterial activity against Mycobacterium smegmatis atR11 assessed as decrease in drug resistance development at 100 nmol/disc after 2 to 3 days by paper disc method; format: functional, organism-based; summary of the method: as §2
[5] = test system: Mycolicibacterium smegmatis; assay: Antimycobacterial activity against Mycobacterium smegmatis atR33 assessed as decrease in drug resistance development at 100 nmol/disc after 2 to 3 days by paper disc method; format: functional, organism-based; summary of the method: as §2
[6] = test system: Mycolicibacterium smegmatis; assay: Antimycobacterial activity against Mycobacterium smegmatis atR14 in liquid medium after 48 hrs by two-fold serial dilution method; format: functional; details: atR14, 48 h; summary of the method: as §1
[7] = test system: Mycolicibacterium smegmatis; assay: Antimycobacterial activity against Mycobacterium smegmatis MC2 155 in solid medium by two-fold serial dilution method; format: functional
Summary of the method: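 M290 soybean-casein agar plates carried two-fold compound dilutions, 8–64 or 8–128 µg/ml, some with extra 20 or 25 µg/ml plates.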

[8] = test system: Mycolicibacterium smegmatis; assay: Antimycobacterial activity against Mycobacterium smegmatis atR14 assessed as decrease in drug resistance development at 100 nmol/disc after 2 to 3 days by paper disc method; format: functional, organism-based; summary of the method: as §2
[9] = test system: Mycolicibacterium smegmatis; assay: Antimycobacterial activity against Mycobacterium smegmatis atR2 assessed as decrease in drug resistance development at 100 nmol/disc after 2 to 3 days by paper disc method; format: functional, organism-based; summary of the method: as §2
[10] = test system: Mycolicibacterium smegmatis; assay: Antimycobacterial activity against Mycobacterium smegmatis atR11 in liquid medium after 48 hrs by two-fold serial dilution method; format: functional; details: atR11, 48 h; summary of the method: as §1
[11] = test system: Mycolicibacterium smegmatis; assay: Antimycobacterial activity against Mycobacterium smegmatis atR17 assessed as decrease in drug resistance development at 100 nmol/disc after 2 to 3 days by paper disc method; format: functional, organism-based; summary of the method: as §2
[12] = test system: Mycolicibacterium smegmatis; assay: Antimycobacterial activity against Mycobacterium smegmatis atR40 assessed as decrease in drug resistance development at 100 nmol/disc after 2 to 3 days by paper disc method; format: functional, organism-based
Summary of the method: (§3)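 Drug-resistant M. smegmatis mc2 155 mutants, isolated on M290 agar with 3.5-4× MIC of compound and resistance re-confirmed, grown in Middlebrook 7H9 (OADC, 0.1% Tween-80, 0.4% glycerol) to OD600 1.2. Diluted 1:9:10 culture:water:M290 and poured as top layer on M290 agar. Impregnated paper discs applied; 37 °C for 2–3 days. Halos measured to nearest 1 mm; triplicates, mean ± SD versus control strain.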

[13] = test system: Mycolicibacterium smegmatis; assay: Antimycobacterial activity against Mycobacterium smegmatis atR10 assessed as decrease in drug resistance development at 100 nmol/disc after 2 to 3 days by paper disc method; format: functional, organism-based; summary of the method: as §2
[14] = test system: Mycolicibacterium smegmatis; assay: Antimycobacterial activity against Mycobacterium smegmatis atR19 assessed as decrease in drug resistance development at 100 nmol/disc after 2 to 3 days by paper disc method; format: functional, organism-based; summary of the method: as §2
[15] = test system: Mycolicibacterium smegmatis; assay: Antimycobacterial activity against Mycobacterium smegmatis atR8 assessed as decrease in drug resistance development at 100 nmol/disc after 2 to 3 days by paper disc method; format: functional, organism-based; summary of the method: as §3
[16] = test system: Mycolicibacterium smegmatis MC2 155; assay: Inhibition of STPK in Mycobacterium smegmatis MC2 155 expressing aminoglycoside phophotransferase-8 assessed as growth inhibition at 50 nmol/disk after 18 hrs in presence of kanamycin by paper disk method
[17] = test system: Mycolicibacterium smegmatis; assay: Antimycobacterial activity against Mycobacterium smegmatis atR37 in liquid medium after 48 hrs by two-fold serial dilution method; format: functional; details: atR37, 48 h; summary of the method: as §1
[18] = test system: Mycolicibacterium smegmatis; assay: Antimycobacterial activity against Mycobacterium smegmatis atR33 in liquid medium after 48 hrs by two-fold serial dilution method; format: functional; details: atR33, 48 h; summary of the method: as §1
[19] = test system: Mycolicibacterium smegmatis; assay: Antimycobacterial activity against Mycobacterium smegmatis atR10 in liquid medium after 48 hrs by two-fold serial dilution method; format: functional; details: atR10, 48 h; summary of the method: as §1
[20] = test system: Mycolicibacterium smegmatis; assay: Antimycobacterial activity against Mycobacterium smegmatis atR2 in liquid medium after 48 hrs by two-fold serial dilution method; format: functional; details: atR2, 48 h; summary of the method: as §1
[21] = test system: Mycobacterium tuberculosis; assay: Antimycobacterial activity against Mycobacterium tuberculosis H37Rv in liquid medium; format: functional
Summary of the method: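 M. tuberculosis H37Rv; MIC determined in liquid medium on the automated Bactec MGIT 960 system.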

[22] = test system: Mycolicibacterium smegmatis; assay: Antimycobacterial activity against Mycobacterium smegmatis atR37 assessed as decrease in drug resistance development at 100 nmol/disc after 2 to 3 days by paper disc method; format: functional, organism-based; summary of the method: as §3
[23] = test system: Mycolicibacterium smegmatis; assay: Antimycobacterial activity against Mycobacterium smegmatis atR8 in liquid medium after 48 hrs by two-fold serial dilution method; format: functional; details: atR8, 48 h; summary of the method: as §1
[24] = test system: Mycolicibacterium smegmatis; assay: Antimycobacterial activity against Mycobacterium smegmatis atR1 in liquid medium after 48 hrs by two-fold serial dilution method; format: functional; details: atR1, 48 h; summary of the method: as §1
[25] = test system: Mycolicibacterium smegmatis; assay: Antimycobacterial activity against Mycobacterium smegmatis atR19 in liquid medium after 48 hrs by two-fold serial dilution method; format: functional; details: atR19, 48 h; summary of the method: as §1
[26] = test system: Mycolicibacterium smegmatis; assay: Antimycobacterial activity against Mycobacterium smegmatis atR9 assessed as decrease in drug resistance development at 100 nmol/disc after 2 to 3 days by paper disc method; format: functional, organism-based; summary of the method: as §3
[27] = test system: Mycolicibacterium smegmatis; assay: Antimycobacterial activity against Mycobacterium smegmatis atR40 in liquid medium after 48 hrs by two-fold serial dilution method; format: functional; details: atR40, 48 h; summary of the method: as §1
[28] = test system: Mycolicibacterium smegmatis; assay: Antimycobacterial activity against Mycobacterium smegmatis atR17 in liquid medium after 48 hrs by two-fold serial dilution method; format: functional; details: atR17, 48 h; summary of the method: as §1
[29] = test system: Mycolicibacterium smegmatis; assay: Antimycobacterial activity against Mycobacterium smegmatis atR40 assessed as decrease in drug resistance development at 100 ug/disc after 2 to 3 days by paper disc method; format: functional, organism-based; summary of the method: as §3
[30] = test system: Mycolicibacterium smegmatis; assay: Antimycobacterial activity against Mycobacterium smegmatis atR14 assessed as decrease in drug resistance development at 100 ug/disc after 2 to 3 days by paper disc method; format: functional, organism-based; summary of the method: as §2
[31] = test system: Mycolicibacterium smegmatis; assay: Antimycobacterial activity against Mycobacterium smegmatis atR11 assessed as decrease in drug resistance development at 100 ug/disc after 2 to 3 days by paper disc method; format: functional, organism-based; summary of the method: as §2
[32] = test system: Mycolicibacterium smegmatis; assay: Antimycobacterial activity against Mycobacterium smegmatis atR10 assessed as decrease in drug resistance development at 100 ug/disc after 2 to 3 days by paper disc method; format: functional, organism-based; summary of the method: as §2
[33] = test system: Mycolicibacterium smegmatis; assay: Antimycobacterial activity against Mycobacterium smegmatis atR2 assessed as decrease in drug resistance development at 100 ug/disc after 2 to 3 days by paper disc method; format: functional, organism-based; summary of the method: as §2
[34] = test system: Mycolicibacterium smegmatis; assay: Antimycobacterial activity against Mycobacterium smegmatis atR8 assessed as decrease in drug resistance development at 100 ug/disc after 2 to 3 days by paper disc method; format: functional, organism-based; summary of the method: as §3
[35] = test system: Mycolicibacterium smegmatis; assay: Antimycobacterial activity against Mycobacterium smegmatis atR37 assessed as decrease in drug resistance development at 100 ug/disc after 2 to 3 days by paper disc method; format: functional, organism-based; summary of the method: as §3
[36] = test system: Mycolicibacterium smegmatis; assay: Antimycobacterial activity against Mycobacterium smegmatis atR1 assessed as decrease in drug resistance development at 100 ug/disc after 2 to 3 days by paper disc method; format: functional, organism-based; summary of the method: as §2

In the case of `Cc1cn(-c2nnc3ncc(SC(C)C)n3n2)cn1`, the MIC [1] is reported as 128 mg/L (≈ 465 µM), the MIC [2] is reported as 232 µM (≈ 64 µg/mL) and the Activity [3] is reported as “inactive”. For the same compound, the Activity [4] was “inactive”, the Activity [5] was “inactive” and the MIC [6] was 128 mg/L (≈ 465 µM). The MIC [7] was 90.8 µM (≈ 25 µg/mL), the Activity [8] was “inactive” and the Activity [9] was “Active”. The MIC [10] was 256 mg/L (≈ 930 µM), the Activity [11] was “inactive” and the Activity [12] was “inactive”. For the same compound, the Activity [13] was “inactive”, the Activity [14] was “inactive” and the Activity [15] was “inactive”. For the same compound, the inhibition zone (IZ) [16] was 13 mm, the MIC [17] was 128 mg/L (≈ 465 µM) and the MIC [18] was 128 mg/L (≈ 465 µM). The MIC [19] was 256 mg/L (≈ 930 µM), the MIC [20] was 128 mg/L (≈ 465 µM) and the MIC [21] was 90.8 µM (≈ 25 µg/mL). The Activity [22] was “Active”, the MIC [23] was 256 mg/L (≈ 930 µM) and the MIC [24] was 128 mg/L (≈ 465 µM). For the same compound, the MIC [25] was 128 mg/L (≈ 465 µM), the Activity [26] was “inactive” and the MIC [27] was 128 mg/L (≈ 465 µM). It also gave an MIC [28] of 128 mg/L (≈ 465 µM).
In the case of `CO[C@H]1/C=C/O[C@@]2(C)Oc3c(C)c(O)c4c(O)c(c(/C=N/N5CCN(C)CC5)c(O)c4c3C2=O)NC(=O)/C(C)=C\C=C\[C@H](C)[C@H](O)[C@@H](C)[C@@H](O)[C@@H](C)[C@H](OC(C)=O)[C@@H]1C`, the Activity [29] is reported as “Active”, the Activity [30] is reported as “inactive” and the Activity [31] is reported as “inactive”. For the same compound, the Activity [32] was “inactive”, the Activity [33] was “inactive” and the Activity [34] was “inactive”. For the same compound, the Activity [35] was “Active” and the Activity [36] was “inactive”.
